Key:
[1] = target: 5-hydroxytryptamine receptor 2A (Rattus norvegicus, UniProt P14842); experiment: Displacement of [3H]ketanserin from 5HT2A receptor in Sprague-Dawley albinus rat frontal cortex membranes after 15 mins
Method in brief: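 Rat frontal cortex membranes (male Sprague–Dawley, 180–200 g). Nonspecific binding was set with 1 μM cinanserin.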

[2] = target: T1, 5-hydroxytryptamine receptor 3A (Rattus norvegicus, UniProt P35563); experiment: Displacement of [3H]-LY278584 from 5HT3 receptor in Sprague-Dawley albinus rat cerebral cortex membranes after 30 mins
T1 sequence (P35563 whole entry): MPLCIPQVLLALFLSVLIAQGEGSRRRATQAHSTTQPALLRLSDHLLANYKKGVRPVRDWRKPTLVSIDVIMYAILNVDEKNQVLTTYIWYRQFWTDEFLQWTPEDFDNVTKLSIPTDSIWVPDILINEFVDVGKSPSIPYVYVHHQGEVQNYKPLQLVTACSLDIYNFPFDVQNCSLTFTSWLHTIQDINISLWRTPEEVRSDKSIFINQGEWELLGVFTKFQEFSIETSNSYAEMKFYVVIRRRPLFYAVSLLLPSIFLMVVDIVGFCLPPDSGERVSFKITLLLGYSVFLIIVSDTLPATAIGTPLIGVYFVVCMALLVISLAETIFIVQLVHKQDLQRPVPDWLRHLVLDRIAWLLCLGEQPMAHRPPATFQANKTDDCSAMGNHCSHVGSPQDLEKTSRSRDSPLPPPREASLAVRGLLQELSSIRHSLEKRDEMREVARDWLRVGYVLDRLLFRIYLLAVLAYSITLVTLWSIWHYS

[3] = target: D(2) dopamine receptor (Rattus norvegicus, UniProt P61169); experiment: Displacement of [3H]spiperone from dopamine D2 receptor in Sprague-Dawley albinus rat striatal membranes after 15 mins
[4] = target: 5-hydroxytryptamine receptor 4 (Rattus norvegicus, UniProt Q62758); experiment: Displacement of [3H]GR113808 from 5HT4 receptor in Sprague-Dawley albinus rat striatal membranes after 30 mins by scintillation counting
[5] = target: T2, 5-hydroxytryptamine receptor 1A (Rattus norvegicus, UniProt P19327); experiment: Displacement of [3H]-8-OH-DPAT from 5-HT1A receptor in Sprague-Dawley albinus rat cerebral cortex membranes after 15 mins
T2 sequence (P19327 whole entry): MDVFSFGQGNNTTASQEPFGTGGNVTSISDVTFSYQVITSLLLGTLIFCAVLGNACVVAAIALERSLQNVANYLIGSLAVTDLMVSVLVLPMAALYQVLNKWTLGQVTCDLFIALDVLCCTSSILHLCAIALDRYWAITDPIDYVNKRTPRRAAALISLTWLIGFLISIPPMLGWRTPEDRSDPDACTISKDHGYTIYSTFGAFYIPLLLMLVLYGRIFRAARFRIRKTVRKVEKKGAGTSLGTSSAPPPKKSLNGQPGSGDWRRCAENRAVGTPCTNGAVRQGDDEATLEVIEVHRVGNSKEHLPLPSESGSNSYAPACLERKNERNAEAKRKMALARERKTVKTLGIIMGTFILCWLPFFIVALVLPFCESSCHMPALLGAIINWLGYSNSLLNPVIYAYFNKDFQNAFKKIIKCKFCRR

[6] = target: 5-hydroxytryptamine receptor 7 (Rattus norvegicus, UniProt P32305); experiment: Displacement of [3H]-5-CT from 5HT7 receptor in Sprague-Dawley albinus rat hyphalamic membranes after 120 mins
5-hydroxytryptamine receptor 7, sequence (P32305 whole entry): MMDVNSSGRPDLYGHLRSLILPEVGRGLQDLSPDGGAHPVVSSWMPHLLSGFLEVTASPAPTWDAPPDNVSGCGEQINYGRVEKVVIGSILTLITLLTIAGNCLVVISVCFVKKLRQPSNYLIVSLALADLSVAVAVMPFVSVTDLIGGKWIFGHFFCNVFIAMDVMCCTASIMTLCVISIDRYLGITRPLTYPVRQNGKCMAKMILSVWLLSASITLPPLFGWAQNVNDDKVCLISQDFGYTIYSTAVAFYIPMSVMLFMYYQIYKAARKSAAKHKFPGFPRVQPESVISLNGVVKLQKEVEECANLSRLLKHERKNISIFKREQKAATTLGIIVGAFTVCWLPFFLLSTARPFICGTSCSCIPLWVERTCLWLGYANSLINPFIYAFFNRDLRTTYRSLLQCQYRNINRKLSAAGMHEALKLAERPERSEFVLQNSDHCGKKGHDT

5-hydroxytryptamine receptor 2A, sequence (P14842 whole entry): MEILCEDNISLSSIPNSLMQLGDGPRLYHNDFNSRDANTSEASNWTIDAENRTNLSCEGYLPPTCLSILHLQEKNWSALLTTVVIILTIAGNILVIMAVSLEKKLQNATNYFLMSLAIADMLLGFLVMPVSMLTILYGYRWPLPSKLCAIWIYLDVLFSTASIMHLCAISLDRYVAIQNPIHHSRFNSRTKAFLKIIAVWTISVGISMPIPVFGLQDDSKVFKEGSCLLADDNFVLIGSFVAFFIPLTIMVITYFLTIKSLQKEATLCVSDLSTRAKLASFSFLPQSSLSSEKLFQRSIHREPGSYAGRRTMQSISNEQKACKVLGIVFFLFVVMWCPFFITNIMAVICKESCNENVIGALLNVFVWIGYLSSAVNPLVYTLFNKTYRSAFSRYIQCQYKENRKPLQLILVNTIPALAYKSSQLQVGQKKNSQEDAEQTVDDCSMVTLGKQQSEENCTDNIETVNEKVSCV
D(2) dopamine receptor, sequence (P61169 whole entry): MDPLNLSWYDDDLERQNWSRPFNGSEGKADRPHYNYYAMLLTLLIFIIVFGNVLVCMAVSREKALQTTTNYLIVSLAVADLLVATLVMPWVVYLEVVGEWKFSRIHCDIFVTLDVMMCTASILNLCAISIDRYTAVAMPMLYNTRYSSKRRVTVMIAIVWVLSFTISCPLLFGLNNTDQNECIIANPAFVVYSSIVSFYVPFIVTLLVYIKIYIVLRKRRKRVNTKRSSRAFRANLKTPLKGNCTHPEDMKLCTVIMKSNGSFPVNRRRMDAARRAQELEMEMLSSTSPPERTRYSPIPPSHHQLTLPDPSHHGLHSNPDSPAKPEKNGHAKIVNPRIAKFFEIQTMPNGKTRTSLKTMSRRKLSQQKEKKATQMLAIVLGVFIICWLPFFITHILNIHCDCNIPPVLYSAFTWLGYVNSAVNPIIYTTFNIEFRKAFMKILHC
5-hydroxytryptamine receptor 4, sequence (Q62758 whole entry): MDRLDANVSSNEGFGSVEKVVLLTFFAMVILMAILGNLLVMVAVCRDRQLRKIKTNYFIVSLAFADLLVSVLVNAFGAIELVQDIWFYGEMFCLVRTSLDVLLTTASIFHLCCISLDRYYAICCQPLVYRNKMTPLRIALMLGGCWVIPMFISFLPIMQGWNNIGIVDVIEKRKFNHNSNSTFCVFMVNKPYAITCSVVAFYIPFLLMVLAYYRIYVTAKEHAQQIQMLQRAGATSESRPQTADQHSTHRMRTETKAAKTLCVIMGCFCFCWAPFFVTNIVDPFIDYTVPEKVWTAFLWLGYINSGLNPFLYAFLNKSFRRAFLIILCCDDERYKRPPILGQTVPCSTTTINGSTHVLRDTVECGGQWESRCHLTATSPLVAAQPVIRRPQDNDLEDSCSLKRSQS

**Q.** Which Ki [1] does the source give for `O=c1n(CCCCNCC2CCc3ccccc3O2)c(O)c2n1CSC2` (stereo not given) here?
**A.** > 1 µM

**Q.** What does the source list for `O=c1n(CCCCNCC2CCc3ccccc3O2)c(O)c2n1CCCC2` (stereo not given)?
**A.** Ki [2]: > 1 µM; Ki [1]: > 1 µM

**Q.** How did the Ki [2] turn out when `O=c1n(CCCCNCc2ccc3ccccc3n2)c(O)c2n1CCC2` was run?
**A.** > 1 µM

**Q.** What about the Ki [1] of the same compound?
**A.** > 1 µM

**Q.** How did the Ki [3] turn out when `O=c1n(CCCCNCCc2ccc3ccccc3c2)c(O)c2n1CCC2` was run?
**A.** > 1 µM

**Q.** And the Ki [2]?
**A.** > 1 µM

**Q.** With `O=c1n(CCCCNCc2ccc3ccccc3c2)c(O)c2n1CCC2` as the compound, how does the Ki [1] read?
**A.** > 1 µM

**Q.** With `O=c1n(CCCCNCCc2cccc3ccccc23)c(O)c2n1CCC2` as the compound, how does the Ki [3] read?
**A.** > 1 µM

**Q.** What about the Ki [2] of the same compound?
**A.** > 1 µM

**Q.** And the Ki [4]?
**A.** > 1 µM

**Q.** What about the Ki [5] of the same compound?
**A.** 0.028 µM

**Q.** And the Ki [6]?
**A.** > 1 µM

**Q.** And the Ki [1]?
**A.** > 1 µM

**Q.** For `O=c1scc(O)n1CCCCCCCCNCC1CCc2ccccc2O1` (stereo not given), which Ki [1] is on record?
**A.** > 1 µM

**Q.** With `O=c1scc(O)n1CCCCCCNCC1CCc2ccccc2O1` (stereo not given) as the compound, how does the Ki [1] read?
**A.** > 1 µM

**Q.** Which Ki [1] does the source give for `O=c1scc(O)n1CCCCCNCC1CCc2ccccc2O1` (stereo not given) here?
**A.** > 1 µM

**Q.** How did the Ki [2] turn out when `O=c1n(Cc2cccc(CNCC3CCc4ccccc4O3)c2)c(O)c2n1CCC2` (stereo not given) was run?
**A.** > 1 µM

**Q.** And the Ki [1]?
**A.** > 1 µM

**Q.** How did the Ki [2] turn out when `O=c1n(Cc2ccc(CNCC3CCc4ccccc4O3)cc2)c(O)c2n1CCC2` (stereo not given) was run?
**A.** > 1 µM

**Q.** What about the Ki [5] of the same compound?
**A.** 0.028 µM

**Q.** What about the Ki [1] of the same compound?
**A.** > 1 µM

**Q.** `O=c1n(CC#CCNCC2CCc3ccccc3O2)c(O)c2n1CCC2` (stereo not given) was tested. Which Ki [5] did it give?
**A.** > 1 µM

**Q.** How did the Ki [1] turn out when `O=c1n(C/C=C/CNCC2CCc3ccccc3O2)c(O)c2n1CCC2` (stereo not given) was run?
**A.** > 1 µM

**Q.** What does the source list for `O=c1n(CCCCCCNCC2CCc3ccccc3O2)c(O)c2n1CCC2` (stereo not given)?
**A.** Ki [2]: > 1 µM; Ki [1]: > 1 µM

**Q.** What does the source list for `O=c1n(CCCCCNCC2CCc3ccccc3O2)c(O)c2n1CCC2` (stereo not given)?
**A.** Ki [2]: > 1 µM; Ki [1]: > 1 µM

**Q.** `O=c1n(CCCNCC2CCc3ccccc3O2)c(O)c2n1CCC2` (stereo not given) was tested. Which Ki [2] did it give?
**A.** > 1 µM

**Q.** What about the Ki [1] of the same compound?
**A.** > 1 µM

**Q.** How did the Ki [1] turn out when `O=c1scc(O)n1CCCCNCC1CCc2ccccc2O1` (stereo not given) was run?
**A.** > 1 µM

**Q.** How did the Ki [5] turn out when `O=c1n(CCCCNCCc2ccccn2)c(O)c2n1CCC2` was run?
**A.** > 1 µM

**Q.** For `O=c1n(CCCCNCc2ccccn2)c(O)c2n1CCC2`, which Ki [5] is on record?
**A.** > 1 µM

**Q.** With `O=c1n(CCCCNCCc2cccs2)c(O)c2n1CCC2` as the compound, how does the Ki [5] read?
**A.** > 1 µM

**Q.** With `O=c1n(CCCCNCc2cccs2)c(O)c2n1CCC2` as the compound, how does the Ki [5] read?
**A.** > 1 µM

**Q.** Which Ki [5] does the source give for `O=c1n(CCCCNCCc2ccco2)c(O)c2n1CCC2` here?
**A.** > 1 µM

**Q.** With `O=c1n(CCCCNCc2ccco2)c(O)c2n1CCC2` as the compound, how does the Ki [5] read?
**A.** > 1 µM

**Q.** With `O=c1n(CCCCNCCc2ccccc2)c(O)c2n1CCC2` as the compound, how does the Ki [5] read?
**A.** > 1 µM

**Q.** With `O=c1n(CCCCNCc2ccccc2)c(O)c2n1CCC2` as the compound, how does the Ki [5] read?
**A.** > 1 µM

**Q.** `O=c1n(CCCCNCc2cccc3ccccc23)c(O)c2n1CCC2` was tested. Which Ki [5] did it give?
**A.** > 1 µM

From BindingDB's records for doi:10.1021/jm2007886 (Universidad Complutense De Madrid, 2011)
